For experiment [1], the system named is Mus musculus. Kind of experiment: Neurotoxicity in albino mouse assessed as animal in lateral position at 10 mg/kg, ip administered 1 hr prior to ethanol challenge measured after 30 mins. As to conditions: route intraperitoneal. The format is functional.
The subject of experiment [2] is Mus musculus. Kind of experiment: Antidepressant activity in albino mouse assessed as decrease in immobility time at 10 mg/kg, ip after 60 mins by forced-swimming test relative to untreated control. The format is functional. Set-up: scale not given: the % may be the effect or the level left. The note with it: route intraperitoneal. In a few lines:
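Albino mice given 10 mg/kg ip; forced swim in a vertical Plexiglas cylinder of water at 25 °C for 15 min, immobility plateauing after 5–6 min; % immobility calculated; mice dried in a heated enclosure (32 °C) afterwards.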

Drawing on ChEMBL document CHEMBL1139403, “Syntheses and anti-depressant activity of 5-amino-1, 3, 4-thiadiazole-2-thiol imines and thiobenzyl derivatives” (2008), this text covers Activity for five molecules.

As to `COc1ccc(/C=C/C(=N\c2nnc(SCc3ccc(Cl)cc3)s2)c2ccc(Cl)cc2)cc1`, the Activity is reported as below 50% in experiment [1] and 84.23% in experiment [2].
For `Clc1ccc(/C=C/C(=N\c2nnc(SCc3ccc(Cl)cc3)s2)c2ccc(Cl)cc2)cc1` the same measures were below 50% and 87.57%.
For `COc1ccc(/C=C/C(=N\c2nnc(SCc3ccccc3)s2)c2ccc(Cl)cc2)cc1` the same measures were below 50% and 77.99%.
As to `Clc1ccc(/C=C/C(=N\c2nnc(SCc3ccccc3)s2)c2ccc(Cl)cc2)cc1`, the Activity in experiment [1] was below 50%.
Take `CN(C)CCCN1c2ccccc2CCc2ccccc21` [IMIPRAMINE]: the Activity is recorded as below 50% in experiment [1] and 82% in experiment [2].
